Measured values: ChEMBL document CHEMBL3108734, “Identification of a new scaffold for hsp90 C-terminal inhibition” (ACS Med Chem Lett, 2014)
Activity calls are given as the source filed them. The calls are words filed in the database; no cut-off is given here.

How the values were obtained:
MCF7 = experiment: Antiproliferative activity against human MCF7 cells after 72 hrs by MTS assay; type: functional, cell-based; conditions: MCF7, 72 h
Summary of the method: (§1)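 IC50 values for growth inhibition were derived from assays run in triplicate. Values are mean ± standard deviation of at least two separate experiments.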

[1] = Antiproliferative activity against human SKBR3 cells after 72 hrs by MTS assay; type: functional, cell-based; conditions: SK-BR-3, 72 h; summary of the method: as §1
[2] = molecular target: Heat shock protein HSP 90-beta (Homo sapiens) (UniProt P08238); experiment: Inhibition of HSP90 in human MCF7 cells assessed as degradation of p-Akt at 1 to 10 uM after 24 hrs by Western blotting analysis; type: cell-based
Sequence of Heat shock protein HSP 90-beta (Homo sapiens) (P08238 whole entry): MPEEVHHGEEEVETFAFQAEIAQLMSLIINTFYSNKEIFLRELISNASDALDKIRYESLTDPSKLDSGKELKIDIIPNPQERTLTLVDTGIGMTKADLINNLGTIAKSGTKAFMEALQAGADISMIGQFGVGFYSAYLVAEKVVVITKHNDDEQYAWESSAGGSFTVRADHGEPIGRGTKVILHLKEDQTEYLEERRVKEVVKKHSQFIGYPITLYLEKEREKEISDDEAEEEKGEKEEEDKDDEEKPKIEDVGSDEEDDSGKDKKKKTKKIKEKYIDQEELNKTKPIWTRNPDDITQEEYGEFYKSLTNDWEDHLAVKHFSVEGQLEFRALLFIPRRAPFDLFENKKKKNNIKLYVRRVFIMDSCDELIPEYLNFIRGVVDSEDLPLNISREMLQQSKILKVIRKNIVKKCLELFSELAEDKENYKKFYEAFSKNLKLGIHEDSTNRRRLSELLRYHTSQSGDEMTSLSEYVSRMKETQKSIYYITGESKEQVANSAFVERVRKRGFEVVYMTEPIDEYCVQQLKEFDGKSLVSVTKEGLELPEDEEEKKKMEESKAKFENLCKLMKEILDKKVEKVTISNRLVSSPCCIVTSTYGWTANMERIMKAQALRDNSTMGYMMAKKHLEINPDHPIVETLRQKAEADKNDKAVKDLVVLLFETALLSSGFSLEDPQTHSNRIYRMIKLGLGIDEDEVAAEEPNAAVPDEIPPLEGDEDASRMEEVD
Summary of the method: (§2)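 MCF-7 breast cancer cells were treated with compound at the concentrations shown, then lysed. Lysates were analysed by Western blot for the Hsp90-dependent clients Her2, Raf-1 and p-Akt, with actin as the Hsp90-independent control. Geldanamycin (0.5 μM) served as positive control and DMSO as negative control.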

[3] = molecular target: Heat shock protein HSP 90-beta (Homo sapiens) (UniProt P08238); experiment: Inhibition of HSP90 in human MCF7 cells assessed as degradation of Raf-1 at 1 to 10 uM after 24 hrs by Western blotting analysis; type: cell-based; summary of the method: as §2
[4] = molecular target: Heat shock protein HSP 90-beta (Homo sapiens) (UniProt P08238); experiment: Inhibition of HSP90 in human MCF7 cells assessed as degradation of Her-2 at 1 to 10 uM after 24 hrs by Western blotting analysis; type: cell-based; summary of the method: as §2
[5] = molecular target: Heat shock protein HSP 90-beta (Homo sapiens) (UniProt P08238); experiment: Inhibition of HSP90 in human MCF7 cells assessed as degradation of p-Akt after 24 hrs by Western blotting analysis; type: cell-based; summary of the method: as §2
[6] = molecular target: Heat shock protein HSP 90-beta (Homo sapiens) (UniProt P08238); experiment: Inhibition of HSP90 in human MCF7 cells assessed as degradation of Raf-1 after 24 hrs by Western blotting analysis; type: cell-based; summary of the method: as §2
[7] = molecular target: Heat shock protein HSP 90-beta (Homo sapiens) (UniProt P08238); experiment: Inhibition of HSP90 in human MCF7 cells assessed as degradation of Her-2 after 24 hrs by Western blotting analysis; type: cell-based; summary of the method: as §2

| Compound | IC50 (MCF7) [µM] | IC50 [1] [µM] | further results |
| --- | --- | --- | --- |
| COc1cccc(C(=O)Nc2cccc(-c3ccc(OC4CCN(C)CC4)cc3)c2)c1 | 4.5 | 8.36 |  |
| COc1ccc(C(=O)Nc2cccc(-c3ccc(OC4CCN(C)CC4)cc3)c2)cc1 | 5.52 | 10.1 |  |
| Cc1cccc(C(=O)Nc2cccc(-c3ccc(OC4CCN(C)CC4)cc3)c2)c1 | 7.73 | 11.4 |  |
| CN1CCC(Oc2ccc(-c3cccc(NC(=O)c4ccccc4Cl)c3)cc2)CC1 | 5.17 | 7.87 |  |
| CN1CCC(Oc2ccc(-c3cccc(NC(=O)c4ccc(Cl)cc4Cl)c3)cc2)CC1 | 3.93 | 5.91 |  |
| CN1CCC(Oc2ccc(-c3cccc(NC(=O)c4ccc(C(C)(C)C)cc4)c3)cc2)CC1 | 3.45 | 1.51 |  |
| CO[C@@H]1[C@@H](OC(N)=O)[C@@H](O)[C@H](Oc2ccc3c(O)c(NC(=O)c4ccc(O)c(CC=C(C)C)c4)c(=O)oc3c2C)OC1(C)C [NOVOBIOCIN] |  | 700 |  |
| CN1CCC(Oc2ccc(-c3cccc(NC(=O)c4ccccc4)c3)cc2)CC1 | 12 | 18.9 |  |
| Cc1ccc(C(=O)Nc2cccc(-c3ccc(OC4CCN(C)CC4)cc3)c2)cc1 | 3.92 | 5.27 |  |
| CN1CCC(Oc2ccc(-c3cccc(NC(=O)c4cc(Cl)cc(Cl)c4)c3)cc2)CC1 | 3.72 | 4.23 |  |

Continued, in another order:

| IC50 (MCF7) [µM] | Compound | IC50 [1] [µM] | further results |
| --- | --- | --- | --- |
| 1.1 | CN1CCC(Oc2ccc(-c3cccc(NC(=O)c4cccc5ccccc45)c3)cc2)CC1 | 1.64 |  |
| 2.11 | CN1CCC(Oc2ccc(-c3cccc(NC(=O)c4cccc(Cl)c4)c3)cc2)CC1 | 4.29 |  |
| 1.45 | CC(=O)Oc1ccc(C(=O)Nc2cccc(-c3ccc(OC4CCN(C)CC4)cc3)c2)cc1CC=C(C)C | 3.65 |  |
| 2.21 | CC(C)=CCc1cc(C(=O)Nc2cccc(-c3ccc(OC4CCN(C)CC4)cc3)c2)ccc1O | 2.94 | inhibition [2]: Active; inhibition [3]: Active; inhibition [4]: Active |
| 0.88 | CN1CCC(Oc2ccc(-c3cccc(NC(=O)c4ccc(Br)cc4)c3)cc2)CC1 | 1.94 | inhibition [5]: Dose-dependent effect; inhibition [6]: Dose-dependent effect; inhibition [7]: Dose-dependent effect |
| 2.71 | COc1cccc(-c2cc(C(=O)Nc3cccc(-c4ccc(OC5CCN(C)CC5)cc4)c3)ccc2OC)c1 | 3.47 |  |
| 2.23 | CN1CCC(Oc2ccc(-c3cccc(NC(=O)c4ccc(Cl)cc4)c3)cc2)CC1 | 3.63 |  |
| 1.66 | CN1CCC(Oc2ccc(-c3cccc(NC(=O)c4ccc5ccccc5c4)c3)cc2)CC1 | 2.09 |  |
| 2.17 | CN1CCC(Oc2ccc(-c3cccc(NC(=O)c4ccc(Cl)c(Cl)c4)c3)cc2)CC1 | 2.24 |  |
